The source made the active and inactive calls. No cut-off for these calls is given here.
Tests used:
[1] = molecular target: T1, Alkaline ceramidase 3 (Mus musculus) (UniProt Q9D099); assay: Inhibition of ACER3 in ASAH2-null intact mouse embryonic fibroblast cell assessed as reduction in glucosylceramide level incubated for 3 hrs by LC-MS analysis; settings: MEF
T1 sequence (whole entry): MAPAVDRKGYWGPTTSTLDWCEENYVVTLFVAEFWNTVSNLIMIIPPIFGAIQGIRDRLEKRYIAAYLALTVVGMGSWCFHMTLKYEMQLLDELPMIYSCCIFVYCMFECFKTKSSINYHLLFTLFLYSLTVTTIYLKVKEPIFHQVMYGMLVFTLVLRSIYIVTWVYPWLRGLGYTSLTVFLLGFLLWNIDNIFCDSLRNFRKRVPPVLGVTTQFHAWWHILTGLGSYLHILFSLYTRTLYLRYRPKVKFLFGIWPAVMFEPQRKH
In short: (§1)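 ASAH2-null MEF seeded at 0.2x10^6 cells/mL, grown 24 h, then given 50 μM compound or vehicle in DMEM 10% FBS for 3 h. Cells washed with PBS, lipids extracted and quantified by LC/MS. Mean ± SD from two experiments with triplicates; unpaired two-tailed t-test versus vehicle.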

[2] = molecular target: T2, Neutral ceramidase (Homo sapiens, UniProt Q9NR71); assay: Inhibition of human ASAH2 transiently over expressed in human HT29 cell lysate using RBM14C24 fluorogenic substrate measured at >40 uM at pH 7.4 by fluorescence spectrophotometry; settings: HT-29, dose microM >40
T2 sequence (Q9NR71 whole entry): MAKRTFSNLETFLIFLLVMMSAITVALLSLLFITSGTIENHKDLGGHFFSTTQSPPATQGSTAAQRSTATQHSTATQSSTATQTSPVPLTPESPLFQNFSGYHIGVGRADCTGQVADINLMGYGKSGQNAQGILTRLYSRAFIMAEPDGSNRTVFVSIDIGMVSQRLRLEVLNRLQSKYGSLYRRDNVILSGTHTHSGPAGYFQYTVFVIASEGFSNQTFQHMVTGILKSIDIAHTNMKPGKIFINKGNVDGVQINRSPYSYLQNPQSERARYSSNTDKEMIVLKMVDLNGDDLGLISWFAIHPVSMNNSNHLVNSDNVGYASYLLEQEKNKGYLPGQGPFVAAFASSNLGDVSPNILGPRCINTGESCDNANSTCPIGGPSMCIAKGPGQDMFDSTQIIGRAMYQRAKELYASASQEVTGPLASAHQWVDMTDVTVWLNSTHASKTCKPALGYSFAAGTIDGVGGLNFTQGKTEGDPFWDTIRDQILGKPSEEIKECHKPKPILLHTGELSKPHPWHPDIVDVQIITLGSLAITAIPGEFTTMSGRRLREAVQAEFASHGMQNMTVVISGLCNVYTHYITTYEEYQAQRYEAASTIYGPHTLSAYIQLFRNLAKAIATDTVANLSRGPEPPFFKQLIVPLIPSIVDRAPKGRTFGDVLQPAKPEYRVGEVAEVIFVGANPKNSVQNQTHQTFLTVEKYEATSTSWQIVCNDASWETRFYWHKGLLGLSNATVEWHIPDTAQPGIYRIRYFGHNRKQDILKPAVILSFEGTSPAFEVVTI

[3] = molecular target: T3, Acid ceramidase (Homo sapiens) (UniProt Q13510); assay: Inhibition of human ASAH1 stably over expressed in human A-375 cell lysate using RBM14C12 fluorogenic substrate measured at 40 uM at pH 4.5 by fluorescence spectrophotometry; format: subcellular
T3 sequence (whole entry): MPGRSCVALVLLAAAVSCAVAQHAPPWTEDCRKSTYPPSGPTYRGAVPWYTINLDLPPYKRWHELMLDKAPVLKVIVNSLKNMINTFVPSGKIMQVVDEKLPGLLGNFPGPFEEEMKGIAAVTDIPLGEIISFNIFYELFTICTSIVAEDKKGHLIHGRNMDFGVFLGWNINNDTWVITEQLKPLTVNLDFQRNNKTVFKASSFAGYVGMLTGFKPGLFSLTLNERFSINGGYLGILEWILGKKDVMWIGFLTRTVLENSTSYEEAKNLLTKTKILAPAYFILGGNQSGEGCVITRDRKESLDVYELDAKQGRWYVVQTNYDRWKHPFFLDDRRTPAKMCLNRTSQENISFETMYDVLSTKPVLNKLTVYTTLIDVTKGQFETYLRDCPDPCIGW
In short: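 Lysate of doxycycline-induced AC-overexpressing A375 cells (25 μg) in 25 mM sodium acetate pH 4.5, with RBM14C12 (10 μM) and a range of compound concentrations, 3 h at 37 °C. NaIO4/glycine-NaOH pH 10.6 development, fluorescence at 355/460 nm. Mean ± SEM from three to four experiments in triplicate.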

[4] = molecular target: Neutral ceramidase (Mus musculus) (UniProt Q9JHE3); assay: Inhibition of ASAH2 in wild type mouse intact embryonic fibroblast using RBM14C16 fluorogenic substrate measured at pH 7.5 incubated for 3 hrs by fluorescence spectrophotometry; settings: MEF
Sequence of Neutral ceramidase (Mus musculus) (Q9JHE3 whole entry): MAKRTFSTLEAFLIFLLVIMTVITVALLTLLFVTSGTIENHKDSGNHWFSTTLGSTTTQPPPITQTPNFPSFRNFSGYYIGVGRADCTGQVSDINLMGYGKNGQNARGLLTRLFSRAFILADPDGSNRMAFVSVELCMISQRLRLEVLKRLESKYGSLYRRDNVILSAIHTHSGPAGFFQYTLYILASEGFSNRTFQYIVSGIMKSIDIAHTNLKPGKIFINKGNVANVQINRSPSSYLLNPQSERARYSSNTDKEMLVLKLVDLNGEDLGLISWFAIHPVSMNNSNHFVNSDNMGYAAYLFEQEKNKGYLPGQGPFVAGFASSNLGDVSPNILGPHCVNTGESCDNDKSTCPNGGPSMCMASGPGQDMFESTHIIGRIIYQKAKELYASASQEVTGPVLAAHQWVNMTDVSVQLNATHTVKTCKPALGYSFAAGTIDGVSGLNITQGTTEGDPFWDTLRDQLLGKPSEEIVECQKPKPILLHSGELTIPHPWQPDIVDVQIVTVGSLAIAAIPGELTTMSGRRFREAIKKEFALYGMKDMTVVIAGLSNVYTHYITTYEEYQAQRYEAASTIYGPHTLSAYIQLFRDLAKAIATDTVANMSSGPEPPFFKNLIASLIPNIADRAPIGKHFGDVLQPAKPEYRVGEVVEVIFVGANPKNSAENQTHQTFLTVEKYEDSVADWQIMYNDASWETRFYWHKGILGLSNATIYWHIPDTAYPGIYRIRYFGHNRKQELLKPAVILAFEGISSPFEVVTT
In short: (§2)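 Intact MEF (ASAH2-null or wild type) seeded at 2x10^4 cells/well 24 h before the assay. Then given RBM14C16 (10 μM) plus a range of compound concentrations, added together, in DMEM 10% FBS for 3 h at 37 °C. Stopped with MeOH, oxidized with NaIO4 at pH 10.6, umbelliferone fluorescence read at 355/460 nm. Normalized to SRB protein; three experiments in triplicate.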

[5] = molecular target: T1, Alkaline ceramidase 3 (Mus musculus); assay: Inhibition of ACER3 in ASAH2-null mouse embryonic fibroblast lysate using RBM14C16 fluorogenic substrate measured at pH 9 in presence of Ca2+ by fluorescence spectrophotometry; format: subcellular; settings: MEF, time 3.0 hrs
In short: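 Lysate of ASAH2-null MEF (25 μg protein) in 50 mM HEPES, 1 mM CaCl2, pH 9, incubated 3 h at 37 °C with RBM14C16 and test compound. Stopped with MeOH, then NaIO4 in glycine-NaOH pH 10.6, 1 h at 37 °C in dark. Fluorescence read at ex 355/em 460 nm against enzyme-free blanks. Triplicates.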

[6] = molecular target: T2, Neutral ceramidase; assay: Inhibition of human ASAH2 stably over expressed in human A-375 cell lysate using RBM14C24 fluorogenic substrate measured at 20 uM at pH 7.5 by fluorescence spectrophotometry; format: subcellular
[7] = molecular target: T2, Neutral ceramidase; assay: Non-competitive inhibition of recombinant ASAH2 stably over expressed in human A-375 cell lysate using RBM14C24 as substrate; format: subcellular
[8] = molecular target: T4, Alkaline ceramidase 3 (Mus musculus, UniProt Q9D099); assay: Non-competitive inhibition of ACER3 in ASAH2-null mouse embryonic fibroblast lysate using RBM14C16 as substrate; format: subcellular
T4 sequence (Q9D099 whole entry): T1 sequence (whole entry)
In short: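 Kinetics used ASAH2-null MEF lysate (25 μg) in 50 mM HEPES, 1 mM CaCl2, pH 9. RBM14C16 at 5, 10, 20 and 40 μM, with varied inhibitor amounts. Ki taken from the slopes of double-reciprocal regression lines at each inhibitor concentration. Four experiments in triplicate.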

[9] = molecular target: T5, Acid ceramidase (Homo sapiens, UniProt Q13510); assay: (§3) Inhibition of human ASAH1 stably over expressed in human intact A-375 cells using RBM14C12 fluorogenic substrate measured at pH 4.5 by fluorescence spectrophotometry; format: cell-based
T5 sequence (Q13510 whole entry): T3 sequence (whole entry)
In short: (§4)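 A375 cells with doxycycline-inducible AC, induced with 1 μg/mL doxycycline for 24 h. Intact cells (2x10^4/well) given RBM14C12 (10 μM) plus compounds in a range of concentrations in DMEM 10% FBS for 3 h at 37 °C. NaIO4 oxidation at pH 10.6, fluorescence at 355/460 nm, normalized to SRB protein. Three experiments in triplicate.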

[10] = molecular target: T1, Alkaline ceramidase 3 (Mus musculus); assay: Inhibition of ACER3 in ASAH2-null mouse intact embryonic fibroblast using RBM14C16 fluorogenic substrate measured at pH 9 for 3 hrs by fluorescence spectrophotometry; settings: MEF; in short: as §2
[11] = molecular target: T1, Alkaline ceramidase 3 (Mus musculus); assay: Inhibition of ACER3 in ASAH2-null intact mouse embryonic fibroblast cell assessed as reduction in sphingosine level incubated for 3 hrs by LC-MS analysis; settings: MEF; in short: as §1
[12] = molecular target: T1, Alkaline ceramidase 3 (Mus musculus); assay: Inhibition of ACER3 in ASAH2-null intact mouse embryonic fibroblast cell assessed as increase in total […] incubated for 3 hrs by LC-MS analysis; settings: MEF; in short: as §1
[13] = molecular target: T1, Alkaline ceramidase 3 (Mus musculus); assay: Inhibition of ACER3 in ASAH2-null intact mouse embryonic fibroblast cell assessed as reduction in sphingomyelin level incubated for 3 hrs by LC-MS analysis; settings: MEF; in short: as §1
[14] = molecular target: T3, Acid ceramidase (Homo sapiens); assay: Inhibition of human ASAH1 stably over expressed in human A-375 cell lysate using RBM14C12 fluorogenic substrate measured at 1:1 compound to substrate molar ratio at pH 4.5 by fluorescence spectrophotometry; format: subcellular
[15] = molecular target: T2, Neutral ceramidase; assay: Inhibition of human ASAH2 transiently over expressed in human HT-29 cell lysate using RBM14C24 fluorogenic substrate measured at pH 7.4 by fluorescence spectrophotometry
[16] = molecular target: T2, Neutral ceramidase; assay: Inhibition of human ASAH2 recombinant enzyme using RBM14C16 fluorogenic substrate measured at 5 uM at pH 7.5 by fluorescence spectrophotometry
[17] = molecular target: T2, Neutral ceramidase; assay: Inhibition of human ASAH2 recombinant enzyme using RBM14C16 fluorogenic substrate measured at 20:1 substrate to compound molar ratio at pH 7.5 by fluorescence spectrophotometry
[18] = molecular target: T3, Acid ceramidase (Homo sapiens); assay: as §3; format: cell-based; settings: time 3.0 hrs; in short: as §4

Row | inhibition [1] | inhibition [2] [%] | inhibition [3] | inhibition [4] | inhibition [5] | inhibition [6] | Ki [7] [µM] | Ki [8] [µM] | IC50 [9] [µM] | inhibition [10] | inhibition [11] | fold change (FC) [12] | inhibition [13] | inhibition [14] | inhibition [15] | inhibition [16] | inhibition [17] | inhibition [18] | SMILES
1 | inactive | 50 | Active | Active | Dose-Dependent Effect | inactive | 5.4 | 25.5 | > 200 | Active | inactive | 1.5 | inactive | inactive | Dose-Dependent Effect |  |  |  | CCCCCCCCCCCC/C=C/[C@@H](O)[C@@H](C)NC(=O)c1ccc(OCCCOCOC)cc1
2 | inactive |  |  | Active | Dose-Dependent Effect |  |  | 34.4 | > 200 | Active | inactive | 1.5 | inactive | inactive |  |  |  |  | CCCCCCCCCCCC/C=C/[C@@H](O)[C@@H](C)NC(=O)c1ccc(OCCCCOCOC)cc1
3 |  |  | Active | inactive |  | Active | 0.8 |  |  | inactive |  |  |  | inactive | inactive | Active | Active | inactive | CCCCCCCCCCCC/C=C/[C@@H](O)[C@@H](C)NC(=O)c1ccc(CCCCCCC)cc1

Reference: ChEMBL document CHEMBL4813974 (Eur J Med Chem, 2021)
